# Assay results gathered from unrelated publications.
# Compare with care: the assays were run in different laboratories.
# Target: STE20-like serine/threonine-protein kinase (SLK, Homo sapiens, UniProt Q9H2G2)
SMILES,effect on,mode,method,concentration,quantity,result
COc1ncccc1-c1cnn2ccc(N3CCN(C(=O)OC(C)C)CC3)nc12,binding,,competition with immobilised ligand,1 µM,remaining binding,100%
Cn1cncc1[C@@](O)(COc1ccc(C#N)cc1-c1ccc(OC(F)(F)F)cc1)c1ccc(C#N)cc1,cell-free assay,,competition with immobilised ligand,1 µM,remaining binding,100%
O=c1[nH]c2ccccc2n1C1CCN(Cc2ccc(-c3[nH]c4cc5ncnc5cc4nc3-c3ccccc3)cc2)CC1,cell-free assay,,,0.5 µM,remaining signal,97.7%
Cn1cc(-c2cccc(N3CCc4c(sc5c4CC(C)(C)C5)C3=O)c2CO)cc(Nc2ccncn2)c1=O,enzyme activity,inhibitor,,1 µM,inhibition,4%
COc1cc(Nc2ncc(F)c(Nc3ccc4c(n3)NC(=O)C(C)(C)O4)n2)cc(OC)c1OC,binding,,,10 µM,inhibition,100%
Cn1cc(-c2cc(F)cc(N3CCn4c(cc5c4CCCC5)C3=O)c2CO)cc(Nc2ccc(N3CCN(C4COC4)CC3)cn2)c1=O,enzyme activity,inhibitor,,0.1 µM,inhibition,4%
CC(C)(C)c1cc(C=C(C#N)C#N)cc(Br)c1O,enzyme activity,inhibitor,,0.5 µM,remaining activity,94.7%
N#CC1(c2ccccn2)CCN(Cc2cc(C(=O)O)c(=O)n3ccccc23)CC1,cell-free assay,,competition with immobilised ligand,1 µM,remaining binding,99%
Cc1nn(C)cc1-c1nc2c(N3CCN(Cc4ccc(Cl)cc4)CC3)c(Cl)cnc2[nH]1,binding,,competition with immobilised ligand,1 µM,remaining binding,100%
Nc1ncc(-c2nc(N3CCOCC3)nc(N3CCOCC3)n2)c(C(F)F)n1,binding,,competition with immobilised ligand,10 µM,remaining binding,24%
